In article PMC4576993 (Leukemia, 2011):
Where “and” joins values, the source holds several entries; their conditions need not be identical. Equal entries are not always repeated.

Key:
[1] = patients with solid tumors, up to 75 mg/m^2/28-day cycle; cited from earlier work
[2] = test system: relapsed or refractory leukemia; assay: Clinical response; assay type: in vivo, human
Procedure, shortened: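 Dosing was a ~10 min IV infusion, either weekly (days 1, 8, 15; 18–90 mg/m2) or twice weekly (days 1, 4, 8, 11; 9–50 mg/m2), in 28-day cycles, up to 4(+2) cycles. Marrow aspirate or biopsy and peripheral blood were taken at each cycle end (~day 28). Response followed IWG criteria: MLFS was marrow blasts <5%; CR added no circulating blasts, no extramedullary disease, neutrophils >1×10^9/l and platelets ≥100×109/l; CRp was CR with incomplete platelet recovery.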

[3] = rat tissue distribution studies; no reference given; cited from earlier work
[4] = test system: p53; conditions: cited from earlier work
[5] = test system: bone marrow; conditions: at its MTD, normal mouse model; cited from earlier work
[6] = test system: MV4-11 AML cell line; conditions: in vitro; cited from earlier work
[7] = Renal excretion of vosaroxin and metabolites in urine, 24 h after first dose; assay type: in vivo, human; conditions: 24 h after first dose, 18 and 27 mg/m^2 weekly, eight patients
[8] = non-clinical toxicology studies; no reference given; cited from earlier work

CN[C@H]1CN(c2ccc3c(=O)c(C(=O)O)cn(-c4nccs4)c3n2)C[C@@H]1OC [vosaroxin, (+)-1,4-dihydro-7-(trans-3-methoxy-4-methylamino-1-pyrrolidinyl)-4-oxo-1-(2-thiazolyl)-1,8-naphthyridine-3-carboxylic acid]
Primary DLT [1]: myelosuppression
Median time to morphologic leukemia-free state after first dose ([2]; 16 patients): 32.5 days
Time to morphologic leukemia-free state after first dose, range ([2]; 16 patients): 21–51 days
Patients with response of CR or CRp ([2]; 73 treated patients, both schedules): Five
Additional patients with morphologic leukemia-free state (beyond CR/CRp) ([2]; both schedules): 11 patients
Duration of CR/CRp responses, range ([2]; five responding patients): 1.7–19.2 months
Median duration of CR/CRp responses ([2]; five responding patients): 3.1 months
Patients achieving morphologic leukemia-free state ([2]; once weekly with ≥50 mg/m^2): 12 patients
Patients achieving morphologic leukemia-free state ([2]; twice weekly with ≥30 mg/m^2): 4 patients
Time plasma concentration >1 μmol/l in the other two patients with CR or CRp ([2]; weekly time above threshold): 10 h and 16 h
Concentration in bone marrow relative to blood [3]: ~ 30 fold
Dependence of activity on p53 [4]: independent of p53
Bone marrow ablation compared with cytarabine [5]: ablated bone marrow more potently than cytarabine
Half-maximal (50%) inhibitory concentration (IC50) [6]: 0.0401 µg/mL
IC90 [6]: 1000 nM
Average renal excretion of the total dose infused [7]: 2.35%
Primary adverse effects [8]: myelosuppression and gastrointestinal toxicity
